Measured values from ChEMBL document CHEMBL4732257, “The optimization and characterization of functionalized sulfonamides derived from sulfaphenazole against Mycobacterium tuberculosis with reduced CYP 2C9 inhibition” (Bioorg Med Chem Lett, 2021).
In brackets after ≈: the same amount, converted by molar mass.

Key:
[1] = system: Mycobacterium tuberculosis; experiment: Antimycobacterial activity against Mycobacterium tuberculosis H37Rv assessed as bacterial growth inhibition; type: functional
CYP2C9 = CYP2C9 (Homo sapiens, UniProt P11712); experiment: Inhibition of CYP2C9 (unknown origin) at 0.5 uM relative to control; type: ADME
CYP2C9, sequence (P11712 whole entry): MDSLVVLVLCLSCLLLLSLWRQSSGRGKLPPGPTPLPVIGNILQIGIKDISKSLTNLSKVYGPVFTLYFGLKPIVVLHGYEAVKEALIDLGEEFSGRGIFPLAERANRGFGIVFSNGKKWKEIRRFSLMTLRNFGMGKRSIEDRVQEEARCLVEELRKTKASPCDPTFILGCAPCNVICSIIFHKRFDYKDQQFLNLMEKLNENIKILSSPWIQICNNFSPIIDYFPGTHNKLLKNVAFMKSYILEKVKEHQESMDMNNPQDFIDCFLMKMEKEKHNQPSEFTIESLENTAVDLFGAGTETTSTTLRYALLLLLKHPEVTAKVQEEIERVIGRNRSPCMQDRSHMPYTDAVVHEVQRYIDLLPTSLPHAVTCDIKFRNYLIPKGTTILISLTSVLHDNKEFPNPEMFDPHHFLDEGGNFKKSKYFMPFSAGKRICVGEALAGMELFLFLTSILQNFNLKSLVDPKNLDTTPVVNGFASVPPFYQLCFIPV

Cytochrome P450 2C9 = Cytochrome P450 2C9 (Homo sapiens, UniProt P11712); experiment: Inhibition of CYP2C9 (unknown origin); type: ADME
Cytochrome P450 2C9, sequence (P11712 whole entry): as above

Vero = experiment: Cytotoxicity against African green monkey Vero cells assessed as reduction in cell viability; type: cell-based; settings: Chlorocebus sabaeus
Outline: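 Vero cells exposed to the compounds; IC50 taken as the concentration inhibiting 50% of cell growth relative to an untreated control.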

Compound	MIC90 [1] [µg/mL]	other results
Cc1cc(NS(=O)(=O)c2ccc(N)cc2)n(-c2ccccc2)n1 [SULFAZAMET]	15.4 (≈ 46.8 µM)	inhibition at 0.5 µM (CYP2C9): 45%
Nc1ccc(S(=O)(=O)Nc2ccnn2-c2cccc(F)c2)cc1	7.93 (≈ 23.9 µM)	
Nc1ccc(S(=O)(=O)Nc2ccnn2-c2ccc(C(F)(F)F)cc2)cc1	> 32	
CN(c1ccnn1-c1ccccc1)S(=O)(=O)c1ccc(N)cc1	> 32	
Nc1ccc(-c2ccc(S(=O)(=O)Nc3ccnn3-c3ccccc3)cc2)cc1	> 32	
Nc1ccc(S(=O)(=O)Nc2ccnn2-c2ccc([N+](=O)[O-])cc2)cc1	10.3 (≈ 28.7 µM)	
Nc1ccc(S(=O)(=O)Nc2nc3ccc(-c4ccccc4)cc3s2)cc1	> 32	
Nc1ccc(S(=O)(=O)Nc2ccc3scnc3c2)cc1	> 32	
Nc1ccc(S(=O)(=O)Nc2ccnn2C2CCCCC2)cc1	> 32	
Nc1ccc(S(=O)(=O)Nc2ccnn2Cc2ccccc2)cc1	> 32	
COc1cc(N)ccc1S(=O)(=O)Nc1ccnn1-c1ccccc1	> 32	
O=C(c1ccc(S(=O)(=O)Nc2ccnn2-c2ccccc2)cc1)N1CCNCC1	> 32	
Cc1ccc(-c2ccc(-n3nccc3NS(=O)(=O)c3ccc(N)cc3)cc2)cc1	31 (≈ 76.7 µM)	inhibition at 0.5 µM (CYP2C9): 2.2%
CCc1cc(NS(=O)(=O)c2ccc(N)cc2)n(-c2ccccc2)n1	> 32	
O=C(c1ccc(S(=O)(=O)Nc2ccnn2-c2ccccc2)cc1)N1CCCCC1	30.1 (≈ 73.4 µM)	inhibition at 0.5 µM (CYP2C9): 0.2%
Nc1ccc(S(=O)(=O)Nc2ccnn2-c2ccc(Br)cc2)cc1	14.5 (≈ 37 µM)	
Nc1ccc(S(=O)(=O)Nc2ccnn2-c2ccc(-c3ccccc3)cc2)cc1	> 32	
Nc1ccc(S(=O)(=O)Nc2ccc3cnn(-c4ccccc4)c3c2)cc1	> 32	
Nc1cccc(S(=O)(=O)Nc2ccnn2-c2ccccc2)c1	> 32	
Nc1ccc(S(=O)(=O)Nc2cc(-c3ccccc3)nn2-c2ccccc2)cc1	> 32	

Compound	MIC90 [1] [µg/mL]	other results
COc1ccc(-c2ccc(-n3nccc3NS(=O)(=O)c3ccc(N)cc3)cc2)cc1	> 32	
CC(C)(C)c1cc(NS(=O)(=O)c2ccc(N)cc2)n(-c2ccccc2)n1	> 32	
Cc1ccc(C)c(-n2nccc2NS(=O)(=O)c2ccc(N)cc2)c1	> 32	
Nc1ccc(S(=O)(=O)Nc2ccnn2-c2ccccc2)cc1F	> 32	
COc1ccc(-n2nccc2NS(=O)(=O)c2ccc(N)cc2)cc1	5.69 (≈ 16.5 µM)	inhibition at 0.5 µM (CYP2C9): 9.1%; IC50 (Cytochrome P450 2C9): 11.5 µM; IC50 (Vero): > 64 µg/mL
O=C(c1ccc(S(=O)(=O)Nc2ccnn2-c2ccccc2)cc1)N1CCSCC1	> 32	
Nc1ccc(S(=O)(=O)Nc2ccnn2-c2ccc(F)cc2)cc1	6.88 (≈ 20.7 µM)	inhibition at 0.5 µM (CYP2C9): 45.7%; IC50 (Vero): > 64 µg/mL
Cc1ccc(-n2nccc2NS(=O)(=O)c2ccc(N)cc2)cc1	7.33 (≈ 22.3 µM)	inhibition at 0.5 µM (CYP2C9): 52.3%; IC50 (Vero): > 64 µg/mL
NNC(=O)c1ccncc1 [ISONIAZID]	0.02 (≈ 0.146 µM)	
Nc1ccc(S(=O)(=O)Nc2ccnn2C2CCCC2)cc1	> 32	
Nc1ccc(S(=O)(=O)Nc2ccnn2-c2ccccc2)cc1 [SULFAPHENAZOLE]	5.51 (≈ 17.5 µM)	inhibition at 0.5 µM (CYP2C9): 48.3%; IC50 (Vero): > 64 µg/mL
Cc1cccc(-n2nccc2NS(=O)(=O)c2ccc(N)cc2)c1	12.2 (≈ 37.2 µM)	
Nc1ccc(S(=O)(=O)Nc2nc3ccccc3s2)cc1	14.3 (≈ 46.7 µM)	inhibition at 0.5 µM (CYP2C9): 4.8%
CNc1ccc(S(=O)(=O)Nc2ccnn2-c2ccccc2)cc1	> 32	
O=S(=O)(Nc1ccnn1-c1ccccc1)c1ccc(N2CCCCC2)cc1	> 32	
COc1ccc(-c2ccc3nc(NS(=O)(=O)c4ccc(N)cc4)sc3c2)cc1	> 32	
Nc1ccc(S(=O)(=O)Nc2nc3ccccc3o2)cc1	> 32	
CC(=O)Nc1ccc(S(=O)(=O)Nc2ccnn2-c2ccccc2)cc1	> 32	
Nc1ccc(S(=O)(=O)Nc2sccc2-c2ccccc2)cc1	> 32	
